# Measurements as given in ChEMBL document CHEMBL1208775, “Synthesis and vasodilative activity of tanshinone IIA derivatives” (Bioorg Med Chem Lett, 2010).
# Legend:
# Thoracic aorta [1] = assay: Vasodilatory activity in Wistar rat endothelium-intact thoracic aorta assessed as inhibition of norepinephrine-induced contraction at 100 uM after 20 mins by organ-bath technique; type: functional
# Summary of the method: (§1)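 Rat aortic rings in Krebs-Henseleit solution, equilibrated 2 h at 1.5 g basal tension with bath changes every 20 min. Endothelium taken as intact when acetylcholine (1 × 10^-5 mmol) relaxed norepinephrine-precontracted rings by more than 80%. Rings were precontracted with norepinephrine bitartrate (1 × 10^-6 mM) before compound addition. Response is expressed as percent of maximal control norepinephrine contraction. Mean ± SEM, paired t-test.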
# Thoracic aorta [2] = assay: Vasodilatory activity in Wistar rat endothelium-intact thoracic aorta assessed as inhibition of norepinephrine-induced contraction after 20 mins by organ-bath technique; type: functional, tissue-based; summary of the method: as §1
Structure (SMILES),inhibition at 100 µM (Thoracic aorta [1]) [%],IC50 (Thoracic aorta [2]) [µM],inhibition (Thoracic aorta [2])
COc1ccc(C(c2oc3c(c2C)C(=O)C(=O)c2c-3ccc3c2CCCC3(C)C)c2oc3c(c2C)C(=O)C(=O)c2c-3ccc3c2CCCC3(C)C)cc1,11,–,–
CC(CO)C1=C(O)C(=O)c2c(ccc3c2CCCC3(C)C)C1=O (stereo not given),59.2,480,Dose-dependent effect
Cc1c(C(c2ccc(O)c(O)c2)c2oc3c(c2C)C(=O)C(=O)c2c-3ccc3c2CCCC3(C)C)oc2c1C(=O)C(=O)c1c-2ccc2c1CCCC2(C)C,-0.86,–,–
COc1cc(C(c2oc3c(c2C)C(=O)C(=O)c2c-3ccc3c2CCCC3(C)C)c2oc3c(c2C)C(=O)C(=O)c2c-3ccc3c2CCCC3(C)C)ccc1O,42.8,130,Dose-dependent effect
Cc1c(C(c2ccccc2)c2oc3c(c2C)C(=O)C(=O)c2c-3ccc3c2CCCC3(C)C)oc2c1C(=O)C(=O)c1c-2ccc2c1CCCC2(C)C,2.95,–,–
Cc1c(C(c2ccc(O)cc2)c2oc3c(c2C)C(=O)C(=O)c2c-3ccc3c2CCCC3(C)C)oc2c1C(=O)C(=O)c1c-2ccc2c1CCCC2(C)C,15.2,–,–
Cc1c(C(c2cccc([N+](=O)[O-])c2)c2oc3c(c2C)C(=O)C(=O)c2c-3ccc3c2CCCC3(C)C)oc2c1C(=O)C(=O)c1c-2ccc2c1CCCC2(C)C,18.8,–,–
Cc1coc2c1C(=O)C(=O)c1c-2ccc2c1CCCC2(C)C [TANSHINONE IIA],2.92,–,–
Cc1c(C(c2ccccc2Cl)c2oc3c(c2C)C(=O)C(=O)c2c-3ccc3c2CCCC3(C)C)oc2c1C(=O)C(=O)c1c-2ccc2c1CCCC2(C)C,-29.2,–,–
Cc1c(C(c2ccc(Cl)cc2)c2oc3c(c2C)C(=O)C(=O)c2c-3ccc3c2CCCC3(C)C)oc2c1C(=O)C(=O)c1c-2ccc2c1CCCC2(C)C,1,–,–
Cc1c(Br)oc2c1C(=O)C(=O)c1c-2ccc2c1CCCC2(C)C,4.24,–,–
Cc1c(C(c2cccc(Cl)c2)c2oc3c(c2C)C(=O)C(=O)c2c-3ccc3c2CCCC3(C)C)oc2c1C(=O)C(=O)c1c-2ccc2c1CCCC2(C)C,56,260,Dose-dependent effect
Cc1c(C(c2ccc([S+](C)[O-])cc2)c2oc3c(c2C)C(=O)C(=O)c2c-3ccc3c2CCCC3(C)C)oc2c1C(=O)C(=O)c1c-2ccc2c1CCCC2(C)C (stereo not given),10.3,–,–
Cc1c(C(c2ccc([N+](=O)[O-])cc2)c2oc3c(c2C)C(=O)C(=O)c2c-3ccc3c2CCCC3(C)C)oc2c1C(=O)C(=O)c1c-2ccc2c1CCCC2(C)C,11.4,–,–
